# Assay results published in ChEMBL document CHEMBL1147083, “High-throughput synergy screening identifies microbial metabolites as combination agents for the treatment of fungal infections” (Proc Natl Acad Sci U S A, 2007).
# Key:
# [1] = test system: Candida parapsilosis; experiment: Antifungal activity against Candida parapsilosis infected cyclophosphamide-immunocompromized Crl:CD1(ICR) mouse assessed as survival at 10 mg/kg, po for 5 days; format: functional
# How it was run: (§1)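 Female ICR (Crl:CD-1) mice on cyclophosphamide 100 mg/kg i.p. daily for 3 days, then infected i.p. on day 3 with 1 × 10^4 C. parapsilosis ATCC 22019 blastospores. Oral gavage dosing started 6 h postinfection and continued once daily for 5 days, with saline placebo. Mice observed thrice daily for […]. Moribund animals were killed and counted as dying the next day. Mean survival time compared to controls by one-way ANOVA and Kaplan–Meier.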
# [2] = test system: Candida parapsilosis; experiment: Antifungal activity against Candida parapsilosis infected cyclophosphamide-immunocompromized Crl:CD1(ICR) mouse assessed as fungal density in lung at 0.5 mg/kg, po for 5 days measured on day 12; format: functional
# How it was run: (§2)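 Female specific-pathogen-free ICR (Crl:CD-1) mice, ≈20–22 g, made neutropenic with cyclophosphamide 100 mg/kg i.p. once daily for 3 days. On day 3, infected i.p. with 1 × 10^4 C. parapsilosis ATCC 22019 blastospores. Oral gavage dosing began 6 h postinfection, then once daily for 5 days; placebo was 0.1 ml saline. Left kidney or lungs homogenized in 0.9% saline and plated on Sabouraud dextrose agar, 48 h at 35°C. Result is log10 cfu/g (n = 5).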
# [3] = test system: Candida parapsilosis; experiment: Antifungal activity against Candida parapsilosis infected cyclophosphamide-immunocompromized Crl:CD1(ICR) mouse assessed as fungal density in lung at 0.5 mg/kg, po for 5 days measured on day 12 in presence beauvericin; format: functional; how it was run: as §2
# [4] = test system: Candida parapsilosis; experiment: Antifungal activity against Candida parapsilosis infected cyclophosphamide-immunocompromized Crl:CD1(ICR) mouse assessed as fungal density in kidney at 10 mg/kg, po for 5 days measured on day 12; format: functional; how it was run: as §2
# [5] = test system: HepG2; experiment: Toxicity against human HepG2 cells at 100 ug/ml; format: cell-based
# [6] = test system: Candida parapsilosis; experiment: Antifungal activity against Candida parapsilosis infected cyclophosphamide-immunocompromized Crl:CD1(ICR) mouse assessed as fungal density in kidney at 0.5 mg/kg, po for 5 days measured on day 12 in presence beauvericin; format: functional; how it was run: as §2
# [7] = test system: Candida parapsilosis; experiment: Antifungal activity against Candida parapsilosis infected cyclophosphamide-immunocompromized Crl:CD1(ICR) mouse assessed as survival at 50 mg/kg, po for 5 days; format: functional; how it was run: as §1
# [8] = test system: Candida parapsilosis; experiment: Antifungal activity against Candida parapsilosis infected cyclophosphamide-immunocompromized Crl:CD1(ICR) mouse assessed as fungal density in lung at 10 mg/kg, po for 5 days measured on day 12; format: functional; how it was run: as §2
# [9] = test system: Candida parapsilosis; experiment: Antifungal activity against Candida parapsilosis infected cyclophosphamide-immunocompromized Crl:CD1(ICR) mouse assessed as fungal density in kidney at 0.5 mg/kg, po for 5 days measured on day 12; format: functional; how it was run: as §2
# [10] = test system: HepG2; experiment: Toxicity against human HepG2 cells at 6.25 ug/ml in presence of merine microbial F10104 extract; format: cell-based
# [11] = test system: HepG2; experiment: Toxicity against human HepG2 cells at 50 ug/ml; format: cell-based
# [12] = test system: Candida parapsilosis; experiment: Antifungal activity against Candida parapsilosis infected cyclophosphamide-immunocompromized Crl:CD1(ICR) mouse assessed as fungal density in lung at 50 mg/kg, po for 5 days measured on day 12; format: functional; how it was run: as §2
# [13] = test system: Candida parapsilosis; experiment: Antifungal activity against Candida parapsilosis infected cyclophosphamide-immunocompromized Crl:CD1(ICR) mouse assessed as survival at 0.5 mg/kg, po for 5 days in presence of beauvericin; format: functional; how it was run: as §1
# [14] = test system: Candida parapsilosis; experiment: Antifungal activity against Candida parapsilosis infected cyclophosphamide-immunocompromized Crl:CD1(ICR) mouse assessed as survival at 0.5 mg/kg, po for 5 days; format: functional; how it was run: as §1
# [15] = test system: Candida parapsilosis; experiment: Antifungal activity against Candida parapsilosis infected cyclophosphamide-immunocompromized Crl:CD1(ICR) mouse assessed as fungal density in kidney at 50 mg/kg, po for 5 days measured on day 12; format: functional; how it was run: as §2
# [16] = test system: Candida parapsilosis; experiment: Antifungal activity against Candida parapsilosis infected cyclophosphamide-immunocompromized Crl:CD1(ICR) mouse assessed as fungal density in brain at 0.5 mg/kg, po for 5 days measured on day 12; format: functional
SMILES,Survival [1] [days],Log10 cfu [2],Log10 cfu [3],Log10 cfu [4],Activity [5],Log10 cfu [6],Survival [7] [days],Log10 cfu [8],Log10 cfu [9],Activity [10],Activity [11],Log10 cfu [12],Survival [13] [days],Survival [14] [days],Log10 cfu [15],Log10 cfu [16]
CC(=O)N1CCN(c2ccc(OCC3COC(Cn4ccnc4)(c4ccc(Cl)cc4Cl)O3)cc2)CC1 (centres undefined) [KETOCONAZOLE],14.2,4.8,1.2,7.6,Toxic,1.3,19.4,3.5,8.4,Non-toxic,Toxic,2.6,>21,9.2,5.5,–
"CC(C)[C@@H]1OC(=O)[C@@H](Cc2ccccc2)N(C)C(=O)[C@H](C(C)C)OC(=O)[C@@H](Cc2ccccc2)N(C)C(=O)[C@H](C(C)C)OC(=O)[C@@H](Cc2ccccc2)N(C)C1=O (single isomer, unassigned) [BEAUVERICIN]",–,5.2,–,–,–,–,–,–,9.3,–,–,–,–,8.3,–,3.2
